Test results reported in ChEMBL document CHEMBL1128218, “New alpha-thiol dipeptide dual inhibitors of angiotensin-I converting enzyme and neutral endopeptidase EC 3.4.24.11” (J Med Chem, 1995).

Legend:
[1] = molecular target: T1, Angiotensin-converting enzyme (Oryctolagus cuniculus, UniProt P12822); assay: Evaluation of in vitro inhibitory activity against Angiotensin I converting enzyme
T1 sequence (P12822 whole entry): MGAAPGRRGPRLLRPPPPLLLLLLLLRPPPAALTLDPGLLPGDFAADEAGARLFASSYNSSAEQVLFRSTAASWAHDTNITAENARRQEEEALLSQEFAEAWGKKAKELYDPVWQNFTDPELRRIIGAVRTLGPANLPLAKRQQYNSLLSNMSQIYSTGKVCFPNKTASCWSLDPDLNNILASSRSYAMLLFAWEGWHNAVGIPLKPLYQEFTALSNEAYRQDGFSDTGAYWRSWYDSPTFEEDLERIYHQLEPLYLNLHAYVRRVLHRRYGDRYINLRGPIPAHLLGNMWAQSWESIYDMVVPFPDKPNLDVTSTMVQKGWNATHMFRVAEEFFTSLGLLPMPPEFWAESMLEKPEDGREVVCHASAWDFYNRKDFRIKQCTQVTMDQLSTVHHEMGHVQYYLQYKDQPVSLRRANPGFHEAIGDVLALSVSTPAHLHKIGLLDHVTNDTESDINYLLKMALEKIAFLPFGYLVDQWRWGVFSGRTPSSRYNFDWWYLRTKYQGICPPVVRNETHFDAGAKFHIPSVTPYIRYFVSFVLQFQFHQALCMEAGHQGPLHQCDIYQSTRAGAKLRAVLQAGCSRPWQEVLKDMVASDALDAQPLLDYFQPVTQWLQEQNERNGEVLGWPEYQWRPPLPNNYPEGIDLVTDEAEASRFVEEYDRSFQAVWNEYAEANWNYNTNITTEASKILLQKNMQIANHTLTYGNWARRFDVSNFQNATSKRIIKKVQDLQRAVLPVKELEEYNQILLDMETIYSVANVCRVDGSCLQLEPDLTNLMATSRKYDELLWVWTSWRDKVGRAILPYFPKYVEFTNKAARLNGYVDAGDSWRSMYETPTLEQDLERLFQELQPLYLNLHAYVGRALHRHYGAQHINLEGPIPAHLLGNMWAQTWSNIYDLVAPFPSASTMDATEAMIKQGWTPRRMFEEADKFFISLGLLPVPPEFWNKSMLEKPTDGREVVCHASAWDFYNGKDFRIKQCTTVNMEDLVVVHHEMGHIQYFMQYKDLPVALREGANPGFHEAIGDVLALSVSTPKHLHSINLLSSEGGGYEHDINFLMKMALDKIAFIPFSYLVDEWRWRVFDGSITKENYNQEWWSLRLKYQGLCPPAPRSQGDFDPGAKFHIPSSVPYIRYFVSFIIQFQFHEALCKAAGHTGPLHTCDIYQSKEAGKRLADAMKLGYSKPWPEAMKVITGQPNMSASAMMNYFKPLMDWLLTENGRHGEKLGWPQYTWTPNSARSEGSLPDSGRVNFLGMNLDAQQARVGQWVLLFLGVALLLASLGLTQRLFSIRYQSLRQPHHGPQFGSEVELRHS
Procedure, shortened: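 Rabbit lung ACE in 300 mM NaCl, 100 mM KH2PO4 (pH 8.3). Enzyme and drug mixed, then hippurylhistidylleucine (2 mg/mL stock) added and incubated 75 min at room temperature. Stopped with 1 N NaOH, o-phthalaldehyde added for 10 min at 25 °C, acidified with HCl, OD read at 360 nm.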

[2] = molecular target: T2, Angiotensin-converting enzyme (Rattus norvegicus) (UniProt P47820); assay: Evaluation of plasma inhibition of Angiotensin I converting enzyme activity in conscious rat 6 hours after intravenous administration at a dose of 10 mg/kg; type: functional, organism-based; design: dose 10 mg/kg
T2 sequence (whole entry): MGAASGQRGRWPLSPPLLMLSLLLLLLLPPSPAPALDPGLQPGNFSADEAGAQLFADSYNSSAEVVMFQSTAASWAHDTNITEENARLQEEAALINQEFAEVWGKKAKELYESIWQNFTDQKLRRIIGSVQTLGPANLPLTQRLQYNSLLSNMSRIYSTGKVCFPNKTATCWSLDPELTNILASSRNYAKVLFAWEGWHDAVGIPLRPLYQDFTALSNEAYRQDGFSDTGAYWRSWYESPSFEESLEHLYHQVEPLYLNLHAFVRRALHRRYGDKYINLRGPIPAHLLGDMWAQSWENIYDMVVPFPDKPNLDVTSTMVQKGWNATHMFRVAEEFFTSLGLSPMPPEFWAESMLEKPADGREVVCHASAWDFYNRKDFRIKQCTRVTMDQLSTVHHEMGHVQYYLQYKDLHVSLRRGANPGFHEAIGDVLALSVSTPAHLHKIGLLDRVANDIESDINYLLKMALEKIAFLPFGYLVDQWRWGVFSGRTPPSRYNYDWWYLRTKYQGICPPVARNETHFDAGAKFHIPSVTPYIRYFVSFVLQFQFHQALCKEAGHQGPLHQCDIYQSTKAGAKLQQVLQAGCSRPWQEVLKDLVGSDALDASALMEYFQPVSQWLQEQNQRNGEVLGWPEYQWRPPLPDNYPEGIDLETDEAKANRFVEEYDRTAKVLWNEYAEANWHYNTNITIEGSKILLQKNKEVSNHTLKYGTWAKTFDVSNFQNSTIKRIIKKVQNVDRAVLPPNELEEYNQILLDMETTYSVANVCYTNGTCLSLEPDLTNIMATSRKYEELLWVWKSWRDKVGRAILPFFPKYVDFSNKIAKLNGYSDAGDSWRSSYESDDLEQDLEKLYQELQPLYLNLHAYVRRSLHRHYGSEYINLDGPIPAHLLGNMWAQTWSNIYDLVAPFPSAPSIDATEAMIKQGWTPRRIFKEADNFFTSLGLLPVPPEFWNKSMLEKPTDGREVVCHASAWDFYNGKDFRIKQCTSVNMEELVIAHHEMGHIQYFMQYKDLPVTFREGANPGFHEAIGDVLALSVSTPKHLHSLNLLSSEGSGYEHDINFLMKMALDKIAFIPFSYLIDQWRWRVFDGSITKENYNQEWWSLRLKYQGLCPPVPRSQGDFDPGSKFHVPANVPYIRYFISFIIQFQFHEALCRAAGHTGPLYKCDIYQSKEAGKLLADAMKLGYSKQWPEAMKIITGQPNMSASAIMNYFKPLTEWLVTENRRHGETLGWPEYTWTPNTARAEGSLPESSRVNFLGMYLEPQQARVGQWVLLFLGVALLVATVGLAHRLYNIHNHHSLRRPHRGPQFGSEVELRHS
Procedure, shortened: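 Male conscious normotensive Sprague-Dawley rats (275-390 g) fitted the day before with femoral arterial and venous catheters under methohexital anesthesia. Three angiotensin-I challenges (300 ng/kg iv) given as baseline. Compound given iv, ia or po (12.3 mg/kg po dose in 3% cornstarch at 1 mg/mL), then AI challenges repeated at set times. Pressor response compared with the mean baseline response and expressed as % inhibition.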

[3] = molecular target: T2, Angiotensin-converting enzyme (Rattus norvegicus); assay: Evaluation of plasma inhibition of Angiotensin I converting enzyme activity in conscious rat 1 hour after oral administration at a dose of 10 mg/kg; type: functional, organism-based; design: dose 10 mg/kg
[4] = molecular target: T2, Angiotensin-converting enzyme (Rattus norvegicus); assay: Evaluation of plasma inhibition of Angiotensin I converting enzyme activity in conscious rat 4 hour after oral administration at a dose of 10 mg/kg; type: functional, organism-based; design: dose 10 mg/kg
[5] = molecular target: T2, Angiotensin-converting enzyme (Rattus norvegicus); assay: Evaluation of plasma inhibition of Angiotensin I converting enzyme activity in conscious rat 2 hour after oral administration at a dose of 10 mg/kg; type: functional, organism-based; design: dose 10 mg/kg

SMILES | IC50 [1] | inhibition [2] | inhibition [3] | inhibition [4] | inhibition [5]
CC(C)[C@H](S)C(=O)NC1(C(=O)N[C@@H](Cc2ccc(O)cc2)C(=O)O)CCOCC1 | 11 nM |  |  |  | 
CC(C)[C@H](S)C(=O)NC1(C(=O)N[C@@H](Cc2ccc(O)cc2)C(=O)O)CC1 | 15 nM | 17% |  |  | 
CC(C)[C@H](S)C(=O)NC1(C(=O)N[C@@H](CCc2ccccc2)C(=O)O)CCCC1 | 30 nM | 75% |  |  | 
CC(C)[C@H](S)C(=O)NC1(C(=O)N[C@@H](Cc2ccsc2)C(=O)O)CCCC1 | 11 nM | 71% |  |  | 
CC(C)[C@H](S)C(=O)NC1(C(=O)N[C@@H](Cc2ccccn2)C(=O)O)CCCC1 | 35 nM | 17% |  |  | 
CC(C)[C@H](S)C(=O)NC1(C(=O)N[C@@H](Cc2ccc(O)cc2)C(=O)O)Cc2ccccc2C1 | 26 nM | 9% |  |  | 
CC(C)[C@H](S)C(=O)NC1(C(=O)N[C@@H](Cc2ccc(F)cc2)C(=O)O)CCCC1 | 24 nM | 28% |  |  | 
O=C(O)[C@H](Cc1ccc(O)cc1)NC(=O)C1(NC(=O)[C@@H](S)Cc2ccccc2)CCCC1 | 22 nM | 17% |  |  | 
O=C(CS)NC1(C(=O)N[C@@H](Cc2ccc(O)cc2)C(=O)O)CCCC1 | 58 nM |  |  |  | 
CC(C)[C@H](S)C(=O)NC1(C(=O)N[C@@H](Cc2cccs2)C(=O)O)CCCC1 | 18 nM | 29% |  |  | 
CC(C)[C@H](S)C(=O)NC1(C(=O)N[C@@H](Cc2c[nH]c3ccccc23)C(=O)O)CCCC1 | 10 nM | 82% | 45% | 29% | 50%
CC(C)[C@H](S)C(=O)NC1(C(=O)N[C@@H](Cc2ccc(O)cc2)C(=O)O)CCCC1 | 7 nM | 68% | 48% | 36% | 59%
CC(C)[C@H](S)C(=O)NC(C)(C)C(=O)N[C@@H](Cc1ccc(O)cc1)C(=O)O | 15 nM | 67% |  |  | 
